5HT1E ag: 5-HT1E (human) receptor agonism; P28566; CHO 5-HT1E Ga15 NFAT-bla reporter, FRET; 0% DMSO wells, 100% control agonist wells; activation, % at 6 µM; 65,000 tested, 0.69% active;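 active means activation above a set limit, the screen-wide mean activation plus 3 SD, cut at about 8.5% in these data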
5HT1a ag: agonists of human 5-HT1a serotonin receptor. P08908. CHO 5-HT1a Ga15 NFAT-bla reporter, FRET ratio; 0% basal, 100% maximal reference agonist. activation, % at 10 µM. 65,000 tested, 0.56% active;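 active means activation above the screen-wide mean activation plus 3 SD, cut at about 19% in these data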
Target sequence (P08908 whole entry, looked up): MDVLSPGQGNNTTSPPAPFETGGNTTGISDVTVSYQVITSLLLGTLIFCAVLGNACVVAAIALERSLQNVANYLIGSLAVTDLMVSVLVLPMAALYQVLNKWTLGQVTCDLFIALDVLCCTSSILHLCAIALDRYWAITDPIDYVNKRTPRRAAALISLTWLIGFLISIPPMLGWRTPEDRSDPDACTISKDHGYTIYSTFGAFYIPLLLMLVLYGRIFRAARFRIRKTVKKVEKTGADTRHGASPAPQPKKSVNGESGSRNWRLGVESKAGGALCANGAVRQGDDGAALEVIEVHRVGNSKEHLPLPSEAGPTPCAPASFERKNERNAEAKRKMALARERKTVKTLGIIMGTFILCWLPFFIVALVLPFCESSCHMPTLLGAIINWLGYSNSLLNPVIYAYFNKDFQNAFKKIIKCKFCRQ
5HT1E antag: 5-HT1E (human) receptor antagonism. inhibition, % at 6 µM. P28566. AID 571. CHO 5-HT1E Ga15 NFAT-bla reporter, FRET, antagonist. 65,000 tested, 0.99% active;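 active means inhibition above a set limit, the mean inhibition across every tested compound plus 3 SD, cut at about 29% in these data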;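 further: signal is the 460 over 535 nm emission ratio of beta-lactamase substrate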
S1P3 ag: activates the human S1P3 receptor | Q99500 | S1P3 NFAT-BLA reporter cells, agonism, FRET ratio; relative to 1 µM S1P, basal subtracted | activation, % at 4.5 µM | 60,000 tested, 0.1% active | AID 373;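 active means activation above the screen-wide mean plus 3 SD, cut at about 4.5% in these data, passing the limit was not always enough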
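material = human S1P3 NFAT-BLA reporter CHO cells | schedule = 4 h compound at 37 °C, 2 h substrate at RT | measured by = fluorescent BLA substrate, ex 405 nm, em 460/535 nm ratio | controls = 1 µM S1P reference | replication = primary once, confirmation triplicate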
S1P1 ag-PAM: activates or potentiates agonism at human S1P1 receptor; P21453; S1P1 CRE-bla cells, forskolin, beta-lactamase FRET, potentiator mode; S1P1 agonist co-added at EC20, 2 nM; 100% = saturating reference agonist, 0% = basal; activation, % at 9.5 µM; 56,000 tested, 0.57% active; AID 449;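 active means activation above a cutoff set at the mean activation of all tested compounds plus 3 SD, cut at about 54% in these data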;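 further: forskolin at 4 µM as EC80 and the EC20 agonist is SEW2871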
5HT1a antag: blocks the human serotonin 5-HT1a receptor | P08908 | CHO 5-HT1a Ga15 NFAT-bla reporter, antagonist mode | inhibition, % at 10 µM | 62,000 tested, 0.68% active | AID 612;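 active means inhibition above the mean of all tested compounds plus 3 SD, cut at about 43% in these data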;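 further: receptor stimulated by 5-CT agonist at 100 nM near EC80; beta-lactamase reporter measured by ratiometric fluorescence of a cleavable substrate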
A number is an active result; . = inactive; / = not tested or not shown. Compounds with a hit are over-represented: about 3% of the library has one in this group of screens.

SMILES | 5HT1E ag | 5HT1a ag | 5HT1E antag | S1P3 ag | S1P1 ag-PAM | 5HT1a antag
CCCNC(=O)c1c(N)n(-c2cccc(OC)c2)c2nc3ccccc3nc12 | 8.7 | 42 | . | . | . | .
Cc1ccc(-c2noc(CCC(=O)NCCc3ccccc3Cl)n2)cc1 | 21 | . | . | . | . | .
O=C(NC1CCCC1)C(c1cccnc1)N(C(=O)c1csnn1)C1CC1 (centres undefined) | . | . | . | . | . | .
O=C(c1ccc2c(c1)OCO2)N(c1ccc(Cl)cc1)C1C=CS(=O)(=O)C1 (centres undefined) | . | . | . | . | . | .
CC(c1nnnn1C1CCCCC1)N(Cc1ccccc1)Cc1cccnc1 (centres undefined) | . | . | . | . | . | .
CCN(CC(=O)NCc1ccccn1)S(=O)(=O)c1ccc(Cl)cc1 | . | . | . | . | / | .
Cc1cc(C)n(Cc2ccc(C(=O)NCCC3=CCCCC3)o2)n1 | . | 65 | . | . | . | /
O=C(NCCc1c[nH]c2ccccc12)C(F)(F)C(F)F | 26 | . | . | . | . | .
CCCCOC(=O)Nc1ccc(S(=O)(=O)Nc2nc(C)cc(C)n2)cc1 | 12 | . | . | . | . | /
Cn1c(=O)c2c(nc(Oc3ccc4c(c3)OCO4)n2Cc2ccc(Br)cc2)n(C)c1=O | . | 40 | . | . | . | /
Cn1c(=O)c2ncn(CC(=O)Nc3ccc4oc(-c5cccc6ccccc56)nc4c3)c2n(C)c1=O | . | . | . | . | . | .
CCC(=O)NCCc1cc2cc(C)c(C)cc2[nH]c1=O | . | 224.3 | . | . | . | .
O=C(NC(=O)N1CCN(c2ccccc2F)CC1)c1ccccc1 | 17.9 | . | . | . | . | .
CCOc1ccccc1N1CCN(CC(O)COc2ccc3c(C)cc(=O)oc3c2)CC1 (centres undefined) | . | . | . | / | / | 89.1
O=C(Nc1ccc(N2CCCCC2)c(Cl)c1)c1ncn[nH]1 | . | . | . | . | 127.3 | .
CCOC(=O)N1CCN(C(=O)C2COc3ccccc3O2)CC1 (centres undefined) | . | . | . | / | / | .
O=C1CCCC2=C1C(O)(C(F)(F)F)C(=O)N2Cc1ccccc1 (centres undefined) | . | . | . | . | . | .
Cc1ccc(C(=O)Nc2cccc(C(=O)O)c2)cc1S(=O)(=O)N1CCCCC1 | . | . | . | . | . | .
CN(C)c1ccc(/C=N/n2ncc3ccccc32)cc1 | . | 24 | . | / | / | .
CC1CCCCC1n1c(=S)[nH]c2ccccc2c1=O (centres undefined) | 11 | . | . | / | / | .
Cc1cc2oc3c(c(=O)c2cc1C)C(c1cccc(Br)c1)N(Cc1ccco1)C3=O (centres undefined) | . | . | . | . | . | .
CC(C)c1nc(SCC(=O)NCc2ccccc2)n[nH]1 | . | . | . | . | . | .
COCCCNC(=O)c1c(N)n(-c2cccc(S(N)(=O)=O)c2)c2nc3ccccc3nc12 | . | . | . | . | . | .
CC(C)c1nccn1S(=O)(=O)c1cc(Cl)ccc1Cl | . | . | . | . | . | .
COc1cccc2c(=O)n(CC(=O)Nc3cccc(F)c3)ccc12 | . | . | . | . | . | .
SMILES | 5HT1E ag | 5HT1a ag | 5HT1E antag | S1P3 ag | S1P1 ag-PAM | 5HT1a antag
O=C(Oc1c(CN2CCOCC2)cc(Cl)c2cccnc12)c1ccc(F)cc1 | . | . | 36.7 | . | . | .
OCCN1CCN(CCCN2c3ccccc3Sc3ccc(Cl)cc32)CC1 | . | . | . | . | . | /
CCCCCCNc1cc2n(c(=O)n1)CCc1cc(OC)c(OC)cc1-2 | . | . | 39.1 | . | . | .
Cc1ccc(OCCn2cc(/C(N)=N/O)c3ccccc32)cc1C | . | . | 36 | . | 68 | .
COCCNC(=O)CN1CCC(n2c(C)nc3cc(C(F)(F)F)ccc32)CC1 | . | . | . | . | . | .
CCOC(=O)N1CCC(N2Cc3cccc(C(=O)N4CC(C)CC(C)C4)c3C2=O)CC1 (centres undefined) | . | . | . | . | . | .
CC(=O)N(C)c1ccc(NS(=O)(=O)Cc2ccccc2)cc1 | . | 69 | . | . | . | .
CCc1nnc(NC(=O)CCN2C(=O)c3ccccc3C2=O)s1 | 16 | . | . | . | . | .
COc1ccc(-c2ccc(SCC(=O)N3CCOCC3)nn2)cc1OC | . | . | . | . | . | .

Assay outcomes from PubChem BioAssay.
